This passage reports MIC and T/C results from ChEMBL document CHEMBL1125658, “Synthesis and properties of some peptide analogues of actinomycin D” (1991).

Usually MIC stands for the lowest concentration that inhibits growth of the organism.

Holding throughout (type): functional
One assay deals with Staphylococcus aureus. As to the kind of experiment: Compound was tested for its antibacterial activity against Staphylococcus aureus. Put shortly:
(§1)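 Overnight culture in trypticase soy broth at 37 °C, 0.1 mL subcultured into 50 mL fresh TSB and grown 8 h. Then 0.1 mL of the rapidly growing culture was diluted into a further 50 mL TSB. 0.1 mL of this dilution inoculated into 2 mL TSB per tube for MIC determination.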

For a further assay, the system named is Bacillus subtilis. As to the kind of experiment: Compound was tested for its antibacterial activity against Bacillus subtilis. The procedure, abridged: as §1
Another assay has as its system Mus musculus. As to the kind of experiment: Compound was tested in vivo for its antitumor activity against B16 melanocarcinoma in mice by determining its median survival time at dose of 0.256 mg/Kg.

In brackets after ≈: the same amount, converted by molar mass. Starred links: 1 amine or outer side, 2 acyl side, 3 side chain; linkers in the order of their positions; H or OH if unused. Positions of bridges follow the written chain, without caps; N, C: chain ends. Non-standard residues stand in square brackets, D forms with d. Residues, ends and D or L forms follow the SMILES beside them. Chains are numbered I, II in the order given. Actinocin(1to9) = Cc1c2oc3c(C)ccc(C(=O)[*:2])c3nc-2c(C(=O)[*:1])c(N)c1=O; NMeV = CN[C@H](C(=O)O)C(C)C; Sar = CNCC(=O)O

For `Cc1c2oc3c(C)ccc(C(=O)N[C@@H]4C(=O)N[C@H](C(C)C)C(=O)N5CCC[C@H]5C(=O)N(C)CC(=O)N(C)[C@@H](CC(C)C)C(=O)O[C@@H]4C)c3nc-2c(C(=O)N[C@@H]2C(=O)N[C@H](C(C)C)C(=O)N3CCC[C@H]3C(=O)N(C)CC(=O)N(C)[C@@H](CC(C)C)C(=O)O[C@@H]2C)c(N)c1=O`, the MIC was 0.5 µg/mL (≈ 0.39 µM) with Staphylococcus aureus and 0.2 µg/mL (≈ 0.156 µM) in the assay with Bacillus subtilis.

In the assay with Mus musculus, `Cc1c2oc3c(C)ccc(C(=O)N[C@@H]4C(=O)N[C@H](C(C)C)C(=O)N5CCC[C@H]5C(=O)N(C)CC(=O)N(C)[C@@H](C(C)C)C(=O)O[C@@H]4C)c3nc-2c(C(=O)N[C@@H]2C(=O)N[C@H](C(C)C)C(=O)N3CCC[C@H]3C(=O)N(C)CC(=O)N(C)[C@@H](C(C)C)C(=O)O[C@@H]2C)c(N)c1=O` [DACTINOMYCIN] (I: T[dV]P[Sar][NMeV] / II: T[dV]P[Sar][NMeV]; ester I:1-I:C, II:1-II:C; linker I:N-II:N via Actinocin(1to9)) had a T/C of 165. Besides, the MIC with Staphylococcus aureus was determined as 0.25 µg/mL (≈ 0.199 µM); against Bacillus subtilis, 0.09 µg/mL (≈ 0.0717 µM).
